# TRPC6 inh = blocks the mouse TRPC6 cation channel | Q61143 | HEK293-TRPC6, membrane potential dye, ACh-evoked depolarization; stronger effect = lower value | B-score at 10 µM | 310,000 compounds, 1.1% hits | AID 2553;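 active = B-score under library mean minus 3 SD, initial fluorescence not abnormally high, positive integrated signal ratio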;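 note: B-score derived from integrated fluorescence ratio over the kinetic read; more negative B-score means stronger inhibition of depolarization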
# Target sequence (Q61143 whole entry, looked up): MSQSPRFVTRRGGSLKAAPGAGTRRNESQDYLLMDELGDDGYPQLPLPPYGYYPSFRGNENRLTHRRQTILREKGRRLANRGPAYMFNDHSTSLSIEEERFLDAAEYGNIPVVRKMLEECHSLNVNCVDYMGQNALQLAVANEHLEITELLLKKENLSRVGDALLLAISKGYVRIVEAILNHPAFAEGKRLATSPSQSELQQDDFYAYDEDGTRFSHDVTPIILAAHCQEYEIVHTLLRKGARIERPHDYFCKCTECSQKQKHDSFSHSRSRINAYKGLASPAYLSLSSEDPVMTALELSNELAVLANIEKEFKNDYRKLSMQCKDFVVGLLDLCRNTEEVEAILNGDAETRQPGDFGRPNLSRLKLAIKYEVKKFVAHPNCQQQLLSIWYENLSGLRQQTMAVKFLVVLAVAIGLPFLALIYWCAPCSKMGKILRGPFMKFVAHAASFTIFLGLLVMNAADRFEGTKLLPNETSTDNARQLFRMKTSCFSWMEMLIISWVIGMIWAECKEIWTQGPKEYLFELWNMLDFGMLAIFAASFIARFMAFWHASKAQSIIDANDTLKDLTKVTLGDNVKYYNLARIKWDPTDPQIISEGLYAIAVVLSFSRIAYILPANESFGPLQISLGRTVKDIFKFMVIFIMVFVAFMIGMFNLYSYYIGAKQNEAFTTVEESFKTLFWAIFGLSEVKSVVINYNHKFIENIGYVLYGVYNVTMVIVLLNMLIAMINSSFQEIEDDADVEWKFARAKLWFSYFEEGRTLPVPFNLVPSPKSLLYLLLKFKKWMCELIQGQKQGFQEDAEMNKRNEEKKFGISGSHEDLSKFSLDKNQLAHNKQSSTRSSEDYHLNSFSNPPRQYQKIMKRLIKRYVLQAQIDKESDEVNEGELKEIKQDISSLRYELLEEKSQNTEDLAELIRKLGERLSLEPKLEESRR
# TRPC4 PAM = TRPC4 (mouse) allosteric potentiation. HEK293 TRPC4beta/mu-opioid, DAMGO EC20, Fluo-4 Ca2+ flux; stronger effect = higher value. Q9QUQ5. AID 2227. 310,000 compounds, 0.42% hits. B-score at 10 µM;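 active = B-score of calcium response area above 5 SD of library B-scores, with initial fluorescence ratio within 5 SD of library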;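 note: B-score of integrated fluorescence ratio over time as area under calcium response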
# TRPC4 act = activators of mouse TRPC4 channel | Q9QUQ5 | HEK293 TRPC4beta/mu-opioid, Fluo4 calcium fluorescence; stronger effect = higher value | B-score at 10 µM | 310,000 compounds, 0.49% hits;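 active = B-score above 5 SD of library B-scores, and initial fluorescence ratio not above library mean plus 5 SD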;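 note: positive B-score marks a calcium rise read as TRPC4 activation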
#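 Assay system: HEK293 cells stably co-expressing mouse TRPC4beta and mu-opioid receptor / Timing: Fluo4 dye loading 45 min at room temperature, 110 s recording / Signal: Fluo4 calcium-sensitive dye fluorescence, kinetic, 1 Hz baseline / Read-out: integrated baseline-normalised fluorescence ratio, converted to per-well B score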
# TRPC6 activator = activators of mouse TRPC6 channel; Q61143; HEK293-TRPC6 membrane potential dye fluorescence; stronger effect = higher value; B-score at 10 µM; 310,000 compounds, 0.13% hits; AID 2550;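 active = B-score of the integrated fluorescence ratio above library mean plus 3 SD, and starting fluorescence ratio within library mean plus 5 SD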;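 note: higher score means more depolarization so channel activation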
# TRPC4 inh = TRPC4 (mouse) channel inhibition | B-score at 10 µM | Q9QUQ5 | HEK293 TRPC4beta/mu-opioid, DAMGO-evoked Fluo4 calcium flux; stronger effect = lower value | 300,000 compounds, 0.39% hits;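 active = B-score over 3 SD under the library average, no early fluorescence shift, positive overall ratio signal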
#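 test system = HEK293 cells with stable TRPC4beta plus mu-opioid receptor expression | detection = Fluo4 Ca2+ flux fluorescence | read-out = integrated fluorescence ratio relative to baseline, converted to per-well B score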
# Active calls of the source: *; i = inactive; / = no result shown. Most compounds without a hit are left out; they make up all but 2.3% or so of the library.
SMILES,TRPC6 inh,TRPC4 PAM,TRPC4 act,TRPC6 activator,TRPC4 inh
O=C(C1CC(=O)N(c2ccccc2)C1)N1CCN(c2ccccc2F)CC1 (stereo not given),i,i,i,i,i
CN(C)CCNc1ncnc2ccccc12,i,11*,i,i,i
CCc1cccc(OCC(=O)Nc2ccc(C(=O)O)cc2NC(=O)COc2cccc(CC)c2)c1,i,i,i,i,-8*
COc1ccccc1N1CCN(C2CCCN(Cc3ccccc3OCCO)C2)CC1 (stereo not given),i,12*,i,i,i
COc1cccc(-c2nn(C)c3sc(C(=O)NCCCN(C)Cc4ccccc4)cc23)c1,i,i,57*,i,i
Clc1cc(Br)ccc1OCCCNCc1ccccc1,i,i,75*,i,i
COc1cc(C2N(c3ccc(Cl)c(Cl)c3)C(=O)C3CCCN32)cc(OC)c1OC (stereo not given),i,i,81*,i,i
CC(Oc1cccc(Cl)c1)C(=O)Nc1ccc(N2CCOCC2)cc1N1CCOCC1 (stereo not given),i,i,i,i,i
OCCN(CC#CC(O)(c1ccccc1)c1cccc(F)c1)CCO (stereo not given),i,i,i,i,i
Cc1ccc(C(=O)NNC(=O)c2ccc3ccccc3c2O)cc1,i,i,i,i,i
CC(C)c1ccc(NC(=O)C2C3C=CC4(O3)C2C(=O)N(CCCN2CCCCC2)C4C(=O)NC2CCCCC2)cc1 (stereo not given),i,i,66*,i,-6*
OCCCCNCc1cc(Br)ccc1OCc1ccccc1F,i,i,i,i,-7*
CC(CNS(=O)(=O)c1ccc(Cl)cc1)n1cncn1 (stereo not given),i,i,i,i,i
CCN(CC)S(=O)(=O)c1cccc(C(=O)NCC(c2ccccc2)N(C)C)c1 (stereo not given),i,i,79*,i,i
Cc1ccc(C)n1-c1nnc(N2CCC(C(=O)NCCCN3CCN(C)CC3)CC2)s1,i,i,i,i,i
COc1ccc(CCNC(=O)c2cc3c(=O)n4cccc(C)c4nc3n(CCCN3CCOCC3)c2=N)cc1,i,i,i,i,i
CC(C)Sc1nc2sc3c(c2c2nnc(SCC(=O)NCc4ccco4)n12)CCCC3,i,i,i,i,-7*
CCCCCCN1C=CC(=C2C(=O)c3ccccc3C2=O)C=C1,i,i,i,i,i
O=C(NCc1ccccc1)c1c(Cl)nc(Cl)c(Cl)c1Cl,i,i,i,i,-6*
Cc1cccn2c(=O)c3cc(S(=O)(=O)c4ccc(F)cc4)c(=N)n(Cc4ccco4)c3nc12,i,i,i,i,i
Cn1c(N2CCN(C(=O)NCc3ccccc3)CC2)nc2ccccc21,i,i,i,i,i
CCc1ccc(C(=O)NNC(=O)CCN2CCN(Cc3ccccc3)CC2)cc1,i,12*,i,i,i
O=C(Nc1nnc(-c2ccc(F)cc2)o1)c1cc(Cl)sc1Cl,i,i,220*,i,i
O=C(Nc1ccc(F)cc1)N1CCN2C(=O)c3ccccc3C12c1ccccc1 (stereo not given),i,i,i,i,-6*
O=C(Cc1ccc([N+](=O)[O-])cc1)N/N=C/c1ccccc1F,i,i,i,i,i
SMILES,TRPC6 inh,TRPC4 PAM,TRPC4 act,TRPC6 activator,TRPC4 inh
C=CCN1CC(=O)N2C(c3ccccc3)c3[nH]c4ccccc4c3C[C@H]2C1=O (stereo not given in full),i,13*,i,i,i
Cc1nc(N2CCCCC2)c(C#N)c(C)c1[N+](=O)[O-],i,i,i,i,-5*
O=C(Nc1cc(SCCO)cc([N+](=O)[O-])c1)c1ccc(Br)o1,i,i,i,i,-5*
Cc1ccc(CN2CCN(Cc3ccc(O)cc3)CC2CCO)o1 (stereo not given),i,i,i,i,i
CCn1cnc2c([N+](=O)[O-])c(NS(=O)(=O)c3ccc(C)cc3)ccc21,i,i,i,i,i
CCOC(=O)c1oc2ccccc2c1CN1CCCCC1,i,i,i,i,-6*
O=C(O)CCNc1nc(-c2ccccc2)c2cc(Br)ccc2n1,i,16*,i,i,i
CC(C)c1ccc(NC(=O)N(CCc2nc3ccccc3[nH]2)C2CCCC2)cc1,i,i,75*,i,-7*

# Compound activity as filed in PubChem BioAssay.
